In ChEMBL document CHEMBL1157870, “Synthesis of 3-((2,4-dichlorophenoxy)methyl)-1,2,4-triazolo(thiadiazoles and thiadiazines) as anti-inflammatory and molluscicidal agents” (Eur J Med Chem, 2010):

How the values were obtained:
Biomphalaria alexandrina = assay: Molluscicidal activity against Biomphalaria alexandrina assessed as mortality at 10 ppm after 24 hrs; format: organism-based; conditions: in vivo
In short: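 Compounds dissolved with a few drops of Tween 20 and 2 mL DMSO, then diluted with untreated Nile raw water to 1, 5 or 10 ppm in aerated glass jars. Ten snails per concentration held 24 h at 25 °C. Mean number killed over three repeats recorded. Controls received Tween 20/DMSO in water; Bayluscide served as reference. Follows WHO guidelines, modified.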

Rattus norvegicus [1] = assay: Antiinflammatory activity against carrageenan-induced paw edema in po dosed rat administered 1 hr before carrageenan challenge assessed after 1 hr; format: functional
In short: (§1)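 Rats of about 200 g dosed orally; 1 h later, 1 mg carrageenan in […] physiological solution injected subplantar into the hind left paw. Paw volume measured hourly for 4 h by plethysmometer, dipping the paw in 0.45% saline. Read-out is % change in paw volume versus baseline, given as % inhibition of oedema ± S.E. Indomethacin served as reference.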

Rattus norvegicus [2] = assay: Antiinflammatory activity against carrageenan-induced paw edema in po dosed rat administered 1 hr before carrageenan challenge assessed after 2 hrs; format: functional; in short: as §1
Rattus norvegicus [3] = assay: Antiinflammatory activity against carrageenan-induced paw edema in po dosed rat administered 1 hr before carrageenan challenge assessed after 3 hrs; format: functional; in short: as §1
Rattus norvegicus [4] = assay: Antiinflammatory activity against carrageenan-induced paw edema in po dosed rat administered 1 hr before carrageenan challenge assessed after 4 hrs; format: functional; in short: as §1

Row | Compound | Activity (Biomphalaria alexandrina) | inhibition (INH) (Rattus norvegicus [1]) [%] | inhibition (INH) (Rattus norvegicus [2]) [%] | inhibition (INH) (Rattus norvegicus [3]) [%] | inhibition (INH) (Rattus norvegicus [4]) [%]
1 | Clc1ccc(OCc2nnc3snnn23)c(Cl)c1 | Toxic | 70.78 | 94.8 | 108.482 | 74.03
2 | Clc1ccc(OCc2nnc3n2N=C(c2ccccc2)CS3)c(Cl)c1 |  | 27.66 | 45.62 | 60.42 | 48.51
3 | Clc1ccc(OCc2nnc3sc(-c4ccco4)nn23)c(Cl)c1 |  | 51.38 | 54.62 | 99.24 | 93.97
4 | Clc1ccc(OCc2nn3c(COc4ccc(Cl)cc4Cl)nnc3s2)c(Cl)c1 |  | 26.95 | 48.4 | 63.15 | 58.48
5 | O=[N+]([O-])c1ccc(-c2nn3c(COc4ccc(Cl)cc4Cl)nnc3s2)c([N+](=O)[O-])c1 |  | 32.16 | 66.06 | 68.04 | 63.95
6 | COc1ccc(-c2nn3c(COc4ccc(Cl)cc4Cl)nnc3s2)cc1 |  | 26.75 | 46.22 | 56.34 | 44.34
7 | Nn1c(S)nnc1COc1ccc(Cl)cc1Cl | Toxic | 50 | 60.3 | 102.8511 | 81.75
8 | Clc1ccc(OCc2nnc3n2N=C(c2cc4ccccc4o2)/C(=C/c2cn(-c4ccccc4)nc2-c2cc4ccccc4o2)S3)c(Cl)c1 |  | 29.71 | 41.32 | 59.66 | 35.78
9 | COc1ccc2c(c1)c(CC(=O)O)c(C)n2C(=O)c1ccc(Cl)cc1 [INDOMETHACIN] |  | 24.8 | 20.97 | 26.29 | 20.19
10 | O=C(Nc1ccc([N+](=O)[O-])cc1Cl)c1cc(Cl)ccc1O [NICLOSAMIDE] | Toxic |  |  |  | 
